The nature of test [1]: mutant MDM2 reporter signal enhancers, dose response, cell-based, luciferase luminescence (AID 1442). Particulars: mutant MDM2 reporter cells, luciferase luminescence enhancement, 2 h; stronger effect = higher value. Summed up:
(§1)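 Material: MDM2-luciferase fusion reporter cells. Incubation: compound exposure of 2 h at 37 °C. Measured by: luminescence. Evaluation: blank-corrected % enhancement vs untreated cells. Control set: cells without compound as reference, wells for blank correction.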

Test [2] has as its system mutant MDM2 reporter cells, luciferase luminescence enhancement, 2 h. The description is as above. The method, boiled down: as §1

Activity calls are given as the source filed them.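 Rule for the calls: active = maximum enhancement above 22% with a fitted EC50 greater than zero; inactive = the rest.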

As for `O=C1C(Cl)=C(N2CCCCC2)C(=O)C(Cl)=C1c1cnc(N2CCCCC2)s1`, the maximum enhancement in test [1] was 16.3% (inactive). As usually defined, the EC50 is the concentration needed to bring the measured effect to its halfway point. For `CCOC(=O)/C=C/C(=O)Nc1ccccc1-c1ccccc1NC(=O)/C=C/C(=O)OCC`, in test [2], the EC50 was 1320 µM. For the compound `CN(C)c1nc(=NCc2ccco2)ss1`, in test [2], the EC50 is 0.1 µM. Still for that read-out and setting: as for `CCN(CC)c1ccc(/C=C2\C(=O)c3ccc(C(=O)O)cc3C2=O)cc1`, the figure is 216 µM (inactive); as for `CN(C)C(=S)SSC(=S)N(C)C`, 0.08 µM; as for `CC(NC(=O)Cn1ncc(Cl)c(Cl)c1=O)C12CC3CC(CC(C3)C1)C2` (configuration not stated), 41.6 µM. Same read-out and setting: as for `CCN1C/C(=C/c2ccc(OC)c(O)c2)C(=O)/C(=C/c2ccc(OC)c(O)c2)C1`, the figure is 888 µM; as for `C=CS(=O)(=O)c1ccc(Oc2ccc(S(=O)(=O)C=C)cc2)cc1`, 1.5 µM. For `Cc1ccc(C=C2C(Cl)=C(Cl)C(Cl)=C2Cl)cc1`, the maximum enhancement in test [1] is 10.2% (inactive). Take `O=C(Cn1ncc(Cl)c(Cl)c1=O)NCC1CCCCC1`: in test [2], the EC50 was 2.08 µM. Still for that read-out and setting: with `O=C(/C=C/c1cccnc1)/C=C/c1cccnc1` the figure was 0.58 µM; with `CC1=NN(c2cccc(C(=O)O)c2)C(=O)/C1=C\C=C/c1ccccc1`, 92.9 µM; with `C=CCSc1nc2ccccc2n1C(=O)/C=C/c1cc(OC)c(OC)c(OC)c1`, 1.16 µM.

For `COc1cccc(OC)c1C(=O)NNC(=O)c1cccc(COc2ccc3c(c2)CCC3)c1`, the EC50 in test [2] was 562 µM (inactive). Take `CCOC(=O)C1=C(c2ccccc2)O/C(=C(/C#N)C(F)(F)F)S1`: the EC50 in test [2] is 40.8 µM. Regarding `COC(=O)CSC1=C(C#N)C(=O)NC(c2ccccc2)S1` (configuration not stated), the EC50 in test [2] was 4.1 µM. Take `COc1ccc(CS(=O)/C(Cl)=C(/Cl)C(=O)Nc2ccc(OC)nc2)cc1` (configuration not stated): in test [2], the EC50 is 3.41 µM. On the same count and under the same terms, as for `Cc1ccc2c(c1)c1ccc3c(c1n2C)C(=O)C=CC3=O`, the figure is 1.83 µM; as for `Nc1cccc2c1C(=O)N(C(=O)/C=C/c1cccc(Br)c1)C2=O`, 16.5 µM; as for `CC(C)CC(=O)/C=C/n1c(=S)oc2ccccc21`, 4.79 µM. Still for that read-out and setting: with `Cc1cc(C)nc(S/C=C/C(=O)c2ccccc2)n1` the figure was 0.79 µM. The same measure, in the same setting: as for `CCSc1nc2ccccc2n1C(=O)/C=C\c1ccc(OC)c(OC)c1`, the figure is 1630 µM; as for `Cc1cccc2c1c1ccc3c(c1n2C)C(=O)C=CC3=O`, 1.43 µM; as for `Cc1cc(C)nc(S/C=C/C(=O)c2ccc(F)cc2)n1`, 2.67 µM. As to `CC(C)c1ccc2c(c1)C1(NN=C(c3ccccc3)S1)C(=O)N2` (configuration not stated), the EC50 in test [2] was 1.42 µM. Regarding `CCOC(=O)N1C/C(=C\c2ccccc2)C(=O)/C(=C/c2ccccc2)C1`, the EC50 in test [2] was 1.94 µM.

Regarding `COc1cc(/C=C2\COC/C(=C\c3cc(OC)c(OC)c(OC)c3)C2=O)cc(OC)c1OC`, the EC50 in test [2] is 648 µM. Same read-out and setting: as for `COc1ccc(NC(=O)/C(Cl)=C(/Cl)S(=O)Cc2ccc(Cl)cc2)cn1` (configuration not stated), the figure is 0.46 µM; as for `CN(C(=O)c1cccc(COc2ccc(Cl)cc2Cl)c1)c1ccccc1`, 15.6 µM (inactive); as for `O=C(/C=C/c1cccc([N+](=O)[O-])c1)n1cnc2ccccc21`, 1.72 µM. Consider `CCN(CC)c1ccc(/C=C2/C(=O)c3ccc(C(=O)O)cc3C2=O)cc1`, for which the maximum enhancement in test [1] is 15.6% (inactive).

For the compound `CC(C)c1ccc(OCc2cccc(C(=O)N/N=C/c3cccnc3)c2)cc1`, the EC50 in test [2] was 200 µM (inactive). Still for that read-out and setting: with `CCSc1nc2ccccc2n1C(=O)/C=C/c1ccc(OC)c(OC)c1` the figure was 1.13 µM; with `COCCNC(=O)/C(C#N)=C/c1cccc(/C=C(\C#N)C(=O)NCCOC)c1`, 0.73 µM. As to `COc1ccccc1-c1cc(SC)c(C#N)c(=O)o1`, the maximum enhancement in test [1] was 18% (inactive). Turning to `C=C1C(=O)O[C@@H]2C[C@@H](C)[C@@H]3C=CC(=O)[C@@]3(C)[C@@H](O)[C@H]12`, the EC50 in test [2] was 1.11 µM. For `COc1ccc(NC(=O)/C(Cl)=C(/Cl)S(=O)Cc2ccc(C)cc2)cn1` (configuration not stated), the EC50 in test [2] was 0.84 µM.

Source of the values: PubChem BioAssay AID1442 (PCMD, 2008).
